# Source: paper PMC9322249 (Journal of Food and Drug Analysis, 2017)
# Key:
# [1] = Oxygen radical absorption capacity; settings: TEAC units; X = EO or compound
# Method in brief: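 Peroxyl radical (ROO) scavenging by the oils and individual components, following a published ORAC method, in triplicate. Data are mean ± SD, with significance by ANOVA/Tukey's HSD (p < 0.05).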
# Reducing power = settings: AAE units; X = EO or compound
# Method in brief: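 Reduction of potassium ferricyanide by the oils and individual components, by a published method, in triplicate. Results are reported as ascorbic acid equivalents per volume of EO, mean ± SD, with ANOVA/Tukey's HSD (p < 0.05).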
# [2] = DPPH radical scavenging capacity; settings: TEAC units; X = EO or compound
# Method in brief: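 DPPH radical scavenging by essential oils and individual components, by a published method, in triplicate. Values are expressed as μmol TE/mL EO and given as mean ± SD, with ANOVA/Tukey's HSD at p < 0.05.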
# [3] = biological target: T1, lipoxygenase (LOX) (linoleate:oxygen oxidoreductase, EC 1.13.11.12) (Glycine max, UniProt P08170); experiment: Lipoxygenase; assay type: biochemical, Glycine max (soybean); settings: soybean LOX, linoleic acid substrate, 25 °C; mean ± SD
# T1 sequence (P08170 1-839): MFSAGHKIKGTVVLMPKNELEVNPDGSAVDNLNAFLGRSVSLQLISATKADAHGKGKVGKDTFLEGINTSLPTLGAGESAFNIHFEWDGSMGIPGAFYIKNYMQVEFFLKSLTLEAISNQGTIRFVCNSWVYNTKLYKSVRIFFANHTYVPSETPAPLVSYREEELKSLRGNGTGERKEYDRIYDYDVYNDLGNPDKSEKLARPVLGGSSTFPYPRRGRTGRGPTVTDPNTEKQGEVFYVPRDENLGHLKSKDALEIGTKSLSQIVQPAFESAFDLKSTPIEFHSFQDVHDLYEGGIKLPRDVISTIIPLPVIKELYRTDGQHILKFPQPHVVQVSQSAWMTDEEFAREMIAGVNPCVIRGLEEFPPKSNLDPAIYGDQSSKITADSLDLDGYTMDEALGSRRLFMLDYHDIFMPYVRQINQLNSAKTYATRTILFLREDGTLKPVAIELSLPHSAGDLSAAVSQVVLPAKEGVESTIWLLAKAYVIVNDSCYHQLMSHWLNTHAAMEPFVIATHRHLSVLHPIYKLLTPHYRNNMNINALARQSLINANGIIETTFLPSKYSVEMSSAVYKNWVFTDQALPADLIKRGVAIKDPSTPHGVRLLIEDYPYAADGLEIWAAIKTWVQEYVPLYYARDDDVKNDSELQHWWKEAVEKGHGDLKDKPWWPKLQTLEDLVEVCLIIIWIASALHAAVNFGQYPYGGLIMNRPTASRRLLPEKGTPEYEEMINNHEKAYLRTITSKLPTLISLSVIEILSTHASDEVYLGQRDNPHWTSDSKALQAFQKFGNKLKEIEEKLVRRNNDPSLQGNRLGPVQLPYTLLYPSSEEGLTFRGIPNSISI
# Chelating power = settings: for ChP: EDTAE units, X = EO or compound
# Method in brief: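 Ferrous ion chelation by essential oils and their major components, by a published method, in triplicate. Results are expressed as EDTA equivalents per volume of EO, mean ± SD, with ANOVA/Tukey's HSD (p < 0.05).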
# [4] = ABTS radical cation bleaching assay; settings: TEAC units; X = EO or compound
# Method in brief: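 ABTS radical cation (ABTS•+) bleaching by essential oils and their individual components, run in triplicate by a published method. Results are given as mean ± SD, compared by ANOVA with Tukey's HSD (p < 0.05).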
# [5] = Thiobarbituric acid reactive substances; settings: BHTE units; X = EO or compound
# Method in brief: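 TBARS formation by oxidation measured in soybean lecithin homogenate as lipid-rich medium, by a published method, in triplicate. Values are expressed as μmol BHTE/mL EO, mean ± SD, with ANOVA/Tukey's HSD (p < 0.05).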
"LOX inhibitory activity, IC50 of main commercially available compounds [3]",Compound,ORAC [1],RdP (Reducing power),DPPH [2],ChP (Chelating power),ABTS [4],TBARS [5],"Chelating power (ChP), result in words (Chelating power)"
75 ± 3 μL (Compound)/L,CC(=O)OC1CC2CCC1(C)C2(C)C (stereo not drawn) [bornyl acetate],N/D (Activity lower than 0.05 units at a maximum assay concentration of 100 mM),N/D (Activity lower than 0.05 units at a maximum assay concentration of 100 mM),N/D (Activity lower than 0.05 units at a maximum assay concentration of 100 mM),0.1 ± 0.0 μmol EDTAE/mL X,N/D (Activity lower than 0.05 units at a maximum assay concentration of 100 mM),N/D (Activity lower than 0.05 units at a maximum assay concentration of 100 mM),–
422 ± 13 μL (Compound)/L,CC12CCC(CC1=O)C2(C)C (stereo not drawn) [camphor],N/D (Activity lower than 0.05 units at a maximum assay concentration of 100 mM),N/D (Activity lower than 0.05 units at a maximum assay concentration of 100 mM),N/D (Activity lower than 0.05 units at a maximum assay concentration of 100 mM),N/D (Activity lower than 0.05 units at a maximum assay concentration of 100 mM),N/D (Activity lower than 0.05 units at a maximum assay concentration of 100 mM),N/D (Activity lower than 0.05 units at a maximum assay concentration of 100 mM),–
58 ± 5 μL (Compound)/L,C=C(C)[C@H]1CC=C(C)CC1 [limonene],0.8 ± 0.1 μmol TE/μL X,N/D (Activity lower than 0.05 units at a maximum assay concentration of 100 mM),N/D (Activity lower than 0.05 units at a maximum assay concentration of 100 mM),36.7 ± 2.3 μmol EDTAE/mL X,3.6 ± 0.2 μmol TE/mL X,N/D (Activity lower than 0.05 units at a maximum assay concentration of 100 mM),–
599 ± 8 μL (Compound)/L,C=CC(C)(O)CCC=C(C)C (stereo not drawn) [linalool],1.9 ± 0.1 μmol TE/μL X,N/D (Activity lower than 0.05 units at a maximum assay concentration of 100 mM),N/D (Activity lower than 0.05 units at a maximum assay concentration of 100 mM),541.6 ± 32.7 μmol EDTAE/mL X,0.4 ± 0.0 μmol TE/mL X,N/D (Activity lower than 0.05 units at a maximum assay concentration of 100 mM),high ChP
79 ± 5 μL (Compound)/L,Cc1ccc(C(C)C)cc1 [p-cymene],N/D (Activity lower than 0.05 units at a maximum assay concentration of 100 mM),N/D (Activity lower than 0.05 units at a maximum assay concentration of 100 mM),N/D (Activity lower than 0.05 units at a maximum assay concentration of 100 mM),124.7 ± 9.8 μmol EDTAE/mL X,0.6 ± 0.0 μmol TE/mL X,N/D (Activity lower than 0.05 units at a maximum assay concentration of 100 mM),high chelating activity
23 ± 2 μL (Compound)/L,Cc1ccc(C(C)C)c(O)c1 [thymol],2.1 ± 0.1 μmol TE/μL X,3353.9 ± 133.4 μmol AAE/L X,34.9 ± 2.1 μmol TE/mL X,N/D (Activity lower than 0.05 units at a maximum assay concentration of 100 mM),6897.1 ± 225.0 μmol TE/mL X,869.4 ± 255.2 μmol BHTE/mL X,do not show any ChP
